The values below come from the RNAGym collection of RNA variant scans (doi:10.1126/science.aae0568).

Variants at the floor of the assay were thinned out.

B1: tRNA (parent)
chain: GUUCCGUUGGCGUAAUGGUAACGCGUCUCCCUCCUAAGGAGAAGACUGCGGGUUCGAGUCCCGUACGGAACG

In the data set the parent is B1. Briefly: yeast fitness relative to wild type (ratio to wild type); higher = fitter; tRNA-Arg(CCU), competitive growth, 37 C, YPD. Put shortly:
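A pool of Saccharomyces cerevisiae strains, each with a tRNA-Arg(CCU) gene variant at the native genomic locus, was competed in YPD at 37°C for 24 hours across six parallel replicates. The variants had been chemically synthesised at a 3% per-site mutation rate over 69 sites, and gene amplicons before and after competition were read by 100-nucleotide paired-end sequencing. Darwinian fitness relative to wild type rested on changes in genotype frequencies. Genotypes required ≥ 100 starting reads, and estimates < 0.5 were set to 0.5.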
In the case of C4U G12A A20G C22U C55U A65U, the yeast fitness was determined as 0.53.

As to C4U G10A U19C C24U, the yeast fitness came to 0.721. Regarding C4U G10A A36U, the yeast fitness was not above 0.5.

For C4U G18C A57U C62U U64A G68C, the yeast fitness was not above 0.5. For the variant C4U G58C U64A, the yeast fitness is 0.848.

In the case of C4U G10A G12A, the yeast fitness worked out at 0.653. The value for C4U C30U U53G G56C C62G was not above 0.5. The value for C4U U7G C34G was 0.554; that for C4U G10C A15G A20U A21G C33U U47C A57C was not above 0.5; that for C4U C61G C62A was not above 0.5. The figure for C4U C61G C62G is not above 0.5; for C4U G52C U59C it is not above 0.5; for C4U U13A A14U C29U C30U A37G it is not above 0.5. On to C4U G25C C30G C55A, for which the yeast fitness is 0.561. The value for C4U C49A A65U was 0.583.

For C4U U8A A37C, the yeast fitness was determined as 0.821.

On to C4U U8C A42G, for which the yeast fitness came out at 0.69. The figure for C4U U8C A42C is 0.539.

In the case of C4U C34G C49G G68C, the yeast fitness is not above 0.5. The figure for C4U U7C G10A A14U C27G A36G is 0.505. The value for C4U G18C A45C was not above 0.5. The value for C4U G6A A14C A65C was not above 0.5.

In the case of C4U G25A G48C C62A, the yeast fitness is 0.551. The value for C4U G12A C24A G67C was not above 0.5; that for C4U U8A U13C A57U C60G G68C was not above 0.5; that for C4U C34A was 0.846. The figure for C4U G18A A69U is 0.743; for C4U U7G C34G C55U it is 0.563; for C4U C55G A65G C66G it is not above 0.5. For C4U G9A A40U, the yeast fitness came out at 1.05.

As to C4U G10C C60G G67A, the yeast fitness is not above 0.5.

As to C4U G56C, the yeast fitness came out at 0.655. Consider C4U G23C C49A G68C, for which the yeast fitness is not above 0.5. The value for C4U C46U was 1.01; that for C4U C46A was 0.841.

Take C4U G12A C62G: the yeast fitness stood at 0.53. The figure for C4U C34G G52A A69C is not above 0.5; for C4U G9C C24U C30G G51A C60U G67A it is not above 0.5; for C4U G39A G67A it is 0.61.

In the case of C4U C34G C66A, the yeast fitness turned out to be 0.562. As to C4U G67A A69U, the yeast fitness was 0.684. The figure for C4U G6A C61A is not above 0.5; for C4U G18A G23C C24G it is 0.518. The figure for C4U C31U A37U is 0.617; for C4U G9A C22G A42U U64A G67A it is 0.58. The value for C4U G12C was 0.884. In the case of C4U G18A A20G G23C C24G C46G, the yeast fitness was not above 0.5.

Regarding C4U G18C G68C, the yeast fitness worked out at 0.535.

On to C4U C31U C61U G68C, for which the yeast fitness was not above 0.5.

As for C4U U7A G10C C27G U32A, the yeast fitness was not above 0.5.

On to C4U G23C A36C A70U, for which the yeast fitness was not above 0.5.

Turning to C4U C61G, the yeast fitness worked out at 0.63. The figure for C4U C61A is 0.667; for C4U G12C U64C A70U it is not above 0.5. Take C4U G9C C61G: the yeast fitness is not above 0.5. The value for C4U G17C G44A C61U was 0.556; that for C4U U7G C34G A70U was not above 0.5; that for C4U G52C G67C was not above 0.5. For the variant C4U G44C C55G A69U, the yeast fitness is not above 0.5. For the variant C4U G10A U13C C24U, the yeast fitness is 0.741.

For C4U U16A A37U C55G, the yeast fitness is not above 0.5. The value for C4U G23C G39C G44A G67A was not above 0.5; that for C4U U16A A20G was 0.665.

Consider C4U U16A A20C, for which the yeast fitness worked out at 0.58. The value for C4U U8C C11A G12A U28C G44C was not above 0.5; that for C4U G9C C61A A69C was not above 0.5. The value for C4U C55A U64A A65U was not above 0.5.

As to C4U G9A C29A U53A, the yeast fitness was not above 0.5. The value for C4U G41C G51C G58C was not above 0.5; that for C4U G44C was 1.01; that for C4U G44A was 1.05. The figure for C4U G18A G23C C24G C46G C66G is not above 0.5; for C4U G51C G58A U59G it is not above 0.5; for C4U G44C A70C it is 0.782. The value for C4U U7G C34G G48C C61U was not above 0.5. For the variant C4U C55U A57U, the yeast fitness is 0.536. The value for C4U C31U G52C C61A was not above 0.5; that for C4U G12A G48C was 0.648; that for C4U G18A G39C G58C G67A was not above 0.5. The value for C4U C55G A65G was not above 0.5; that for C4U C34G G63C A69C was not above 0.5; that for C4U U7A U54G was not above 0.5. The figure for C4U C49G is 0.874. With C4U U16A A37C, the yeast fitness is not above 0.5.

For C4U G9A C22G C24U A42U U64A G67A, the yeast fitness came to 0.572. The figure for C4U G10A C34G A40G U64C is not above 0.5. The figure for C4U G9A C24G C29G G67A is not above 0.5. The figure for C4U C60A is 0.532; for C4U C60G it is 0.671. Consider C4U G52A A70C, for which the yeast fitness turned out to be 0.646.

Consider C4U C33G U47G, for which the yeast fitness worked out at 0.591.

As to C4U G10C C31G G50C C66U, the yeast fitness was not above 0.5. The figure for C4U G10A A15C is 0.551. The value for C4U G25A was 0.895; that for C4U C62G G67A was not above 0.5. In the case of C4U C31A A37C G48A G58C, the yeast fitness is not above 0.5.

For C4U G10C G17C C27G G38C U54G, the yeast fitness is not above 0.5. The figure for C4U C46G C66G is 0.539. With C4U G10A G39C, the yeast fitness was found to be 0.627.

In the case of C4U C31G G38A C61A G63A, the yeast fitness is not above 0.5. The value for C4U G9A A15U A20C C27A A65U was 0.768; that for C4U C33A U54G was not above 0.5. The figure for C4U G25A A36G is 0.641; for C4U U8C A40U G50C it is not above 0.5. The value for C4U G17C U47C C49A was not above 0.5; that for C4U U13C C30G C55U was 0.761; that for C4U G38C G41A C61G was 0.707. Take C4U U7C C49G: the yeast fitness turned out to be 0.534. The value for C4U G48A G52C U54C was not above 0.5; that for C4U U7G A37G was 0.536. The figure for C4U G56C A65U is not above 0.5.

Take C4U G41A A42C: the yeast fitness was not above 0.5.

Take C4U U7A C30G C34G A40C C66A A69C: the yeast fitness was 0.559. Take C4U G18C A45U G52A A65U: the yeast fitness is not above 0.5.

As for C4U G41C C60G, the yeast fitness was not above 0.5. The figure for C4U C31U A43G C61A G63A A65U C66G is 0.575; for C4U G9A C24G A37C G41A A57U it is not above 0.5; for C4U G9C C33G C49A A70G it is not above 0.5. The figure for C4U C31U A69C is 0.669; for C4U C34U G68C it is not above 0.5. C4U G10A C60G C66G A69U: the yeast fitness was not above 0.5. The value for C4U G9C A45G C61A was not above 0.5. On to C4U U8A U32G U35A G68U, for which the yeast fitness was not above 0.5. With C4U C49G G68A A70C, the yeast fitness turned out to be 0.606. C4U C60G C61U G68A: the yeast fitness is not above 0.5. The figure for C4U U7A C62G is not above 0.5; for C4U U7C C24G C34A A45C G56A C61A A65C A69C A70G it is not above 0.5; for C4U G48C C55G A69U it is not above 0.5. For the variant C4U G18A C22U A40C G68C, the yeast fitness amounted to 0.591. The figure for C4U G25A G56A is 0.645; for C4U C34U U59A it is not above 0.5; for C4U U16A A20C U54A G67U it is not above 0.5. The figure for C4U C33A G68A is not above 0.5; for C4U C33G A36G G67A G68C it is 0.604. The figure for C4U G44C C46A G56C is not above 0.5; for C4U G6C A14C C24G A45C A57C C61U it is not above 0.5; for C4U G10C U35C G41A C49U it is not above 0.5. Consider C4U C31U A37C C66U A69U, for which the yeast fitness is not above 0.5.

As for C4U G10C U35C G41A C62G A70U, the yeast fitness was not above 0.5. The value for C4U G9A C33G G67A was not above 0.5. The value for C4U G17A C34A A57U was not above 0.5; that for C4U C31G A42C C66U was not above 0.5. The figure for C4U C49U C61G is 0.594.

For the variant C4U G12A A20G C22U C55U, the yeast fitness turned out to be 0.606.

Regarding C4U G48A, the yeast fitness stood at 0.857. The value for C4U G48C was 0.951. The value for C4U G25A A69C was 0.761.

Turning to C4U G9A C11U C34A, the yeast fitness is not above 0.5. The value for C4U G23A U26C was not above 0.5; that for C4U U7G A14U was not above 0.5. The figure for C4U G6A A36C C46U is not above 0.5.

Regarding C4U U13C C24U C49U, the yeast fitness is not above 0.5. The value for C4U G25A G48C was 0.62; that for C4U G18A G23C C24G C46G was not above 0.5; that for C4U C49G G50C was not above 0.5. In the case of C4U G17A C22U, the yeast fitness was not above 0.5. The value for C4U G10C C31G was not above 0.5; that for C4U G12A A20G C22U C34U A37G was not above 0.5.

Turning to C4U G10C U35C G41A, the yeast fitness is not above 0.5. Regarding C4U G56A G67A, the yeast fitness came out at 0.649. The value for C4U U7C G23A A40U A42C was not above 0.5; that for C4U G63A C66U was 0.792; that for C4U G58A was 0.838. The value for C4U G58C was 1.02.

For the variant C4U C31G A37G, the yeast fitness stood at 0.526. The figure for C4U U8G G12A is 0.539; for C4U G6A C62G it is 0.54.
